From PubChem BioAssay
Only some compounds are listed: those with a hit (about 3% of all), similar ones and a draw of the others.
KCC2 mod: KCC2 cotransporter modulators, thallium flux, primary screen, cell-based, HEK293 KCC2, FluoZin-2 fluorescence, MLSMR. Solute carrier family 12 member 5 (Homo sapiens), Q9H2X9. KCC2 cells, thallium flux FluoZin-2 fluorescence. B-score of Tl+ flux slope (higher = more flux/activation; lower = inhibition) at 10 µM. 190,000 tested, 2.2% active;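 active = thallium flux slope and its plate-corrected score both differing from the plate sample mean at a set confidence after two filtering rounds, in either direction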;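 also: slope of fluorescence scaled to starting intensity during 10 to 20 s after thallium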
Rad51 HR inh: human RAD51 strand exchange inhibitors, primary screen, biochemical, fluorescence; hRad51 DNA strand exchange, fluorescence dequenching; AID 1385, 2008; 200,000 tested, 0.085% active; inhibition, % at 10 µM;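 active = inhibition above 40% at the single screening dose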;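 also: 0% = DMSO control wells and 100% = blanks with heterologous ssDNA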
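Material: Human Rad51 nucleoprotein filaments preassembled on unlabelled ssDNA | Also added: Labelled 47-mer dsDNA for strand exchange | Dosing: Single dose, 10 µM final compound | Schedule: 30-min compound preincubation and 15-min exchange, both room temperature | Technique: Fluorescence dequenching at 485/520 nm | Measure: Percent inhibition relative to plate controls and blanks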
ROMK primary: ROMK potassium channel modulators, primary screen, cell-based, thallium flux, MLSMR library. ATP-sensitive inward rectifier potassium channel 1 (Homo sapiens), P48048. Tet-inducible ROMK, thallium flux fluorescence; actives lie on both sides. B-score at 10 µM. 130,000 tested, 2% active;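 active = signal ratio slope over the read window, or its plate-corrected B-score, at least 3 SD from the plate mean, either direction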;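 also: B-score of the F/F0 ratio slope over 7 to 12 s after thallium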
Target sequence (P48048 whole entry, looked up): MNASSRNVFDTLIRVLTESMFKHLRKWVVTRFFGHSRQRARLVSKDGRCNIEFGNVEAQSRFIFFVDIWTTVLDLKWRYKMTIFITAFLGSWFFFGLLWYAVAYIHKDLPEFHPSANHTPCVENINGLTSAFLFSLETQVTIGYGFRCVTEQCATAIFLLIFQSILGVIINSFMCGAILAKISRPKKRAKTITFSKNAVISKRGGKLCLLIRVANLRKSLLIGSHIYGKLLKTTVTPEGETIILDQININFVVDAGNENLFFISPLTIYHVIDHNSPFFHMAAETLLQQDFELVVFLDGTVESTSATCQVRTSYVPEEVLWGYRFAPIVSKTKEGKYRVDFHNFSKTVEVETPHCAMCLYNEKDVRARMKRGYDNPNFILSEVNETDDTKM
PKD1 inh: inhibitors of human PKD1 kinase, biochemical, fluorescence polarization; Serine/threonine-protein kinase D1 (Homo sapiens), Q15139; PKD1 kinase fluorescence polarization assay; inhibition, % (concentration not given with the values); 200,000 tested, 0.056% active; AID 797, 2007; in the data active = inhibition above about 50%
ROMK retest: ROMK channel modulator hit retest, confirmation, cell-based, thallium flux, duplicate, resupplied hits. shares compounds with ROMK primary. fluorescence ratio; active compounds read low. normalized thallium flux (F/F0 slope) at 10 µM. 3,000 tested, 54% active. AID 1917, 2009;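 active = Flux at 10 µM at least 3 SD below or above vehicle control mean in one or both replicates; inconclusive = no clear call, values can overlap the other calls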
Numbers without * were called inactive; ? = inconclusive; . = not tested or not shown.

SMILES | KCC2 mod | Rad51 HR inh | ROMK primary | PKD1 inh | ROMK retest
COC(=O)c1ccc(COc2ccc(C)cc2[N+](=O)[O-])o1 | -1.31 | 17.3 | . | . | .
Cc1ccc(OCCNC(=O)C(=O)NCc2ccco2)cc1 | 1.55 | 3.8 | 3.02* | -5.5 | 0.101*
COCCNC(=O)CSc1nc2nn(-c3ccccc3)c(=O)c-2c2n1CCCCC2 | 0.13 | . | -0.394 | -7.0 | .
Cn1cnnc1SCc1ccc(C(=O)N=Nc2c(O)n(Cc3ccc(Cl)cc3)c3ccccc23)cc1 | -0.628 | -0.9 | -2.19* | -9.4 | 0.0648*
CCc1ccc(OCC(=O)Nc2ccc(N3CCN(S(C)(=O)=O)CC3)cc2)cc1 | -0.359 | . | -0.0179 | -2.1 | .
COc1ccc(C(=O)NNC(=O)CSc2nnc(COc3ccccc3OC)n2C)cc1 | 0.302 | 7.7 | -0.0582 | -1.7 | .
CCSc1nnc(NC(=O)NCC(F)(F)F)s1 | -0.214 | -4.1 | 2.6* | -3.8 | 0.0776
CC(=O)C1=C(c2ccc(Br)cc2)C(=O)c2ccccc2C1=O | -0.8 | . | -4.67* | 4.4 | 0.0524*
N#C/C(=C\c1cccnc1)C(=O)Nc1ccc(C(=O)O)cc1 | -0.0248 | . | 1.99 | -0.6 | .
CCCC(C(=O)NC1CCCC1)N(Cc1cccs1)C(=O)c1snc(C(N)=O)c1N (stereo not given) | -0.261 | 3.4 | . | -2.3 | 0.0748
NNC(=O)CNC(=O)CNS(=O)(=O)c1ccccc1 | 0.0102 | -5.6 | -0.157 | -13.2 | .
CCN1CCN(C(=O)/C(C#N)=C/c2ccc(OC(F)F)cc2)CC1 | -0.249 | -0.9 | -3.62* | -1.9 | 0.0469*
CC(=O)c1ccc(NC(=O)c2cc(Cl)sc2Cl)cc1 | -0.304 | 0.5 | . | -0.6 | .
N=C1/C(=C\c2ccc(-c3cccc(C(=O)O)c3)o2)C(=O)N=C2SC=C(c3ccccc3)N12 | -1.64 | -2.8 | . | . | 0.0588*
COc1cccc(/C=c2\sc3nc(-c4cccs4)nn3c2=O)c1OC | 1.83 | . | . | 1.4 | 0.082
COc1ccc(Nc2ncnc3scc(-c4ccc(OC)cc4)c23)cc1 | -1.2 | -0.7 | -0.708 | -4.6 | 0.0661*
CCn1c(SCC(=O)Nc2oc(-c3ccccc3)c(-c3ccccc3)c2C#N)nnc1-c1cc(OC)cc(OC)c1 | . | -6.0 | 0.804 | 5.7 | .
CS(=O)(=O)c1ccc(Sc2nc3ccccc3s2)c([N+](=O)[O-])c1 | -0.0189 | -0.8 | . | -4.7 | .
COc1ccc(N(C(=O)CCl)C(C(=O)NCCc2ccccc2)c2cccs2)cc1Cl (stereo not given) | -0.375 | . | -3.29* | -2.1 | 0.0626*
CC(=O)Nc1nonc1NC(C)=O | . | 5.3 | 0.0905 | -0.9 | .
COc1ccc(OCC(O)Cn2c(=N)n(Cc3ccccc3)c3ccccc32)cc1 (stereo not given) | 0.58 | 9.2 | -7* | 4.0 | 0.0481*
COc1ccc(/C=C(\C#N)C(=O)Nc2cccnc2)cc1 | 0.78 | -4.5 | 0.183 | 0.2 | .
COc1cc2c3c(c1)C(C)CC(C)(C)N3C(=O)C2=O (stereo not given) | . | 12.1 | 3.37* | 4.5 | 0.0951
COc1ccc(S(=O)NC2CCCCC2)c(OC)c1C (stereo not given) | -0.125 | -2.4 | . | -0.4 | 0.0748
Cc1cc(=O)oc2c(C(=O)/C=C/c3ccccc3)c(O)ccc12 | -0.0701 | -3.2 | . | -4.1 | .
SMILES | KCC2 mod | Rad51 HR inh | ROMK primary | PKD1 inh | ROMK retest
CC1(C)CC(=O)C(C=NCC2CCNCC2)=C(O)C1 | -0.145 | . | . | -0.4 | .
COc1ccccc1CNC(=O)C/C(C)=N/NC(=O)COc1ccc(C)cc1Br | -2.61 | . | 2.84* | -6.2 | 0.0784
N#Cc1ccccc1NC(=O)CSc1nnc(-c2ccncc2)o1 | 0.78 | 13.4 | -0.215 | -1.0 | .
Cc1cc(/C=N/NC(=O)c2cccs2)c(C)n1-c1ccccc1 | 0.037 | 1.7 | 3.82* | -9.8 | 0.0814
c1ccc2c(c1)CCN(c1ncnc3c1[nH]c1ccccc13)C2 | . | . | -2.92* | . | 0.0601*
Cc1cc(Cl)ccc1NC(=O)CCC(=O)N/N=C/c1cc([N+](=O)[O-])ccc1O | -1.21 | -9.2 | 0.0201 | 2.7 | .
CN1CCN(CCCNC(=O)c2ccc(CSCc3cccc(Cl)c3)o2)CC1 | . | -2.1 | -0.909 | 0.1 | .
CCOc1ccc2nc(C)cc(Nc3cccc([N+](=O)[O-])c3)c2c1 | 0.253 | 6.8 | 0 | -8.8 | .
CCCCCc1ccc(OCCCC[n+]2ccccc2)c(CCCCC)c1 | -0.0952 | 30.7 | -4.92* | -1.4 | 0.0552*
O=C(O)c1ccc2c(c1)SC1=NS(=O)(=O)CCN12 | -0.0884 | 5.7 | . | . | .
COc1ccc(Oc2ccccc2C=O)cc1 | . | -1.0 | . | 0.5 | ?
CC(C)CN(C(=O)CN1CCc2ccccc21)c1c(N)n(CC(C)C)c(=O)[nH]c1=O | 0.665 | -5.7 | 0.858 | -6.0 | .
O=C(Nc1ccccc1N1CCCCC1)c1ccccc1F | . | -3.0 | -0.607 | -4.7 | .
Cc1ccc(N2CCN(C(=O)CN3C(=O)c4ccccc4C3=O)CC2)cc1 | -0.677 | 1.1 | 1.89* | 1.4 | 0.0738
CSc1nc(C)cc(OCC(=O)N/N=C/c2ccccc2O)n1 | -0.258 | 14.7 | 2.91* | -2.2 | 0.0808
COc1ccc(Cl)cc1NC(=O)CN1CCc2ccccc21 | -3.3 | . | -0.706 | -2.5 | .
COc1cccc(-c2nnc(NC(C)=O)o2)c1 | -0.0108 | -3.0 | . | . | .
O=C1NC(c2ccccc2)=C(c2ccc3ccccc3n2)C(c2ccc(F)cc2)N1 (stereo not given) | -1.71 | . | -2.99* | -5.0 | 0.0757
CC(=O)Nc1cccc2c1C(=O)N(c1ccc(C)cc1)C2=O | -0.262 | -7.1 | -2.65* | -1.1 | 0.0761
CCOC(=O)N1CCN(C(=O)c2noc(C(C)C)c2[N+](=O)[O-])CC1 | -0.0451 | 3.5 | 1.94 | -9.5 | 0.0792
O=C(NNS(=O)(=O)c1ccccc1)C1CC(c2cccnc2)=NO1 (stereo not given) | 0.523 | 10.6 | -0.617 | 3.8 | .
O=C(O)CSc1nnnn1-c1ccccc1 | -0.643 | 8.3 | -0.534 | -5.8 | .
CCOC(=O)Nc1nc(-c2ccccc2)c(C(=O)c2ccccc2)s1 | -0.882 | 4.9 | 3.58* | 9.6 | 0.0825
CCOc1ccc(CCNC(=O)Cn2cccc2C(=O)c2ccccc2C)cc1OCC | -1.66 | 4.8 | 0.0459 | 5.9 | .
